From ChEMBL document CHEMBL1124779, “Synthesis and antitumor activity of 1-[[(dialkylamino)alkyl]amino]-4-methyl-5H-pyrido[4,3-b]benzo[e]- and -benzo[g])indoles. A new class of antineoplastic agents” (1990)
Values after ≈ are worked out from the molar mass of the structure shown.

Columns and labels:
P388 [1] = assay: In vitro cytotoxicity was determined against P388 leukemia cells; type: functional; conditions: Mus musculus, read-out: ID50 (the source's name)
Summary of the method: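 P388 cells in exponential growth, RPMI 1640 with 2 mM glutamine, 10 μM 2-mercaptoethanol and 10% FCS, 5% CO2, 37 °C. Cells at 10^5 cells/mL. Drugs in distilled water added on day 0. Cells counted by Coulter counter after 96 h. ID50 (μg/mL, 50% inhibition of proliferation) estimated by regression of concentration/response data.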

P388 [2] = assay: In vivo T/C (survival time treated/survival time control x 100) was determined against P388 leukemia cells at 40 mg/Kg; type: functional, Mus musculus
Summary of the method: (§1)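 B6D2 F1 mice, at least five per group, were inoculated ip on day 0 with 10^6 viable P388 cells (25 mL/kg). Compounds were dissolved in distilled water and given ip (25 mL/kg) daily on days 1–4. Mortality was checked daily, with necropsy of dead animals. T/C×100 was median survival, treated versus control. Survivors beyond 50 days counted as cured and were excluded from the median.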

L1210 [3] = assay: In vivo T/C (survival time treated/survival time control x 100) was determined against L1210 leukemia cells at 40 mg/Kg; type: functional, Mus musculus
Summary of the method: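 B6D2 F1 mice, at least five per group, were inoculated ip on day 0 with 10^5 viable L1210 cells (25 mL/kg). Compounds were dissolved in distilled water and given ip (25 mL/kg) on days 1–4. Deaths were checked daily, with necropsy to separate tumor from toxic death. T/C×100 was median survival of treated over controls. Mice surviving over 50 days counted as cured and were excluded from the median.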

L1210 [4] = assay: Tested for cytotoxicity in the multiple tumor disk diffusion soft agar assay at the dose of 15 ug/disk against leukemia L1210; range is 475-600; type: functional, Mus musculus
Summary of the method: (§2)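 Soft agar disk diffusion: bottom layer 0.8% noble agar, top layer 0.47% noble agar, both in 1:1 CMRL-Fischer medium with 11% horse serum. Top layer seeded with 5×10^3 L1210 cells or 10^6 solid tumor cells (C38, PO3). Drug applied on a dried 6-mm filter-paper disk. Incubation 7-11 days. Inhibition zone measured by inverted microscope, in units (1 unit = 30 μm).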

[5] = Cytotoxicity in the multiple tumor disk diffusion soft agar assay at the dose of 15 ug/disk against solid tumor PO3; type: functional, Mus musculus; summary of the method: as §2
L1210 [6] = assay: Cytotoxicity in the multiple tumor disk diffusion soft agar assay at the dose of 15 ug/disk against leukemia L1210; type: functional, Mus musculus; summary of the method: as §2
[7] = Tested for cytotoxicity in the multiple tumor disk diffusion soft agar assay at the dose of 15 ug/disk against solid tumor C38; range is 450-525; type: functional, Mus musculus; summary of the method: as §2
L1210 [8] = assay: Tested for cytotoxicity in the multiple tumor disk diffusion soft agar assay at the dose of 15 ug/disk against leukemia L1210; U = 32 uM; type: functional, Mus musculus; summary of the method: as §2
L1210 [9] = assay: Tested for cytotoxicity in the multiple tumor disk diffusion soft agar assay at the dose of 15 ug/disk against leukemia L1210; range is 300-380; type: functional, Mus musculus; summary of the method: as §2
[10] = Tested for cytotoxicity in the multiple tumor disk diffusion soft agar assay at the dose of 15 ug/disk against solid tumor C38; U = 32 uM; type: functional, Mus musculus; summary of the method: as §2
[11] = Tested for cytotoxicity in the multiple tumor disk diffusion soft agar assay at the dose of 15 ug/disk against solid tumor PO3; type: functional, Mus musculus; summary of the method: as §2
P388 [12] = assay: In vivo T/C (survival time treated/survival time control x 100) was determined against P388 leukemia cells at 20 mg/Kg; type: functional, Mus musculus; summary of the method: as §1
L1210 [13] = assay: Tested for cytotoxicity in the multiple tumor disk diffusion soft agar assay at the dose of 15 ug/disk against leukemia L1210; range is 550-680; type: functional, Mus musculus; summary of the method: as §2
[14] = Cytotoxicity in the multiple tumor disk diffusion soft agar assay at the dose of 15 ug/disk against solid tumor C38.; type: functional, Mus musculus; summary of the method: as §2
[15] = Tested for the change in body weight between day1 and 7 for murine solid tumor model B16 early stage that is subcutaneously implanted by the intravenous treatment at the dose of 5 mg/kg in 1-4 schedule; type: functional, Mus musculus
Summary of the method: (§3)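 sc implant of 1 mm³ tumor fragment. MA 16/C in C3H mice, B16 in C57BL/6 mice, C26 in CD2F1 mice; 10 per group. iv dosing on days 1-4 at 10 mL/kg. Mice weighed daily. Killed day 14 (C26) or day 15 (MA 16/C, B16) and tumors weighed. T/C×100 from median tumor weight, treated vs control. Body weight change taken from day 1 to 7.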

[16] = Tested for medium tumor weight of treated /control animals x 100 (% T/C) for murine solid tumor model B16 early stage that is subcutaneously implanted by the intravenous treatment at the dose of 5 mg/kg in 1-4 schedule; type: functional, Mus musculus; summary of the method: as §3
Mus musculus [17] = assay: Tested for medium tumor weight of treated /control animals x 100 (% T/C) for murine solid tumor model C26 early stage that is subcutaneously implanted by the intravenous treatment at the dose of 10 mg/kg in 1-4 schedule; type: functional; summary of the method: as §3
Mus musculus [18] = assay: Tested for the change in body weight between day1 and 7 for murine solid tumor model MA 16/C early stage that is subcutaneously implanted by the intravenous treatment at the dose of 5 mg/kg in 1-4 schedule; type: functional
Summary of the method: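 Mice given sc 1 mm³ tumor fragment: C26 in CD2F1 mice, MA 16/C in C3H mice (tumors passaged in strain of origin), 10 per group. Drug given iv days 1–4 at 10 mL/kg. Animals weighed daily and watched for toxicity. Body-weight change taken from day 1 to day 7. Killed day 14 (C26) or 15 (MA 16/C).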

Mus musculus [19] = assay: Tested for medium tumor weight of treated /control animals x 100 (% T/C) for murine solid tumor model MA 16/C early stage that is subcutaneously implanted by the intravenous treatment at the dose of 5 mg/kg in 1-4 schedule; type: functional; summary of the method: as §3
Mus musculus [20] = assay: Tested for the change in body weight between day1 and 7 for murine solid tumor model C26 early stage that is subcutaneously implanted by the intravenous treatment at the dose of 10 mg/kg in 1-4 schedule; type: functional; summary of the method: as §3
[21] = Tested for cytotoxicity in the multiple tumor disk diffusion soft agar assay at the dose of 15 ug/disk against solid tumor PO3; range is 430-480; type: functional, Mus musculus
P388 [22] = assay: In vivo T/C (survival time treated/survival time control x 100) was determined against P388 leukemia cells at 10 mg/Kg; type: functional, Mus musculus; summary of the method: as §1
L1210 [23] = assay: Tested for cytotoxicity in the multiple tumor disk diffusion soft agar assay at the dose of 15 ug/disk against leukemia L1210; type: functional, Mus musculus; summary of the method: as §2
L1210 [24] = assay: Tested for cytotoxicity in the multiple tumor disk diffusion soft agar assay at the dose of 15 ug/disk against leukemia L1210; range is 420-525; type: functional, Mus musculus; summary of the method: as §2

## CCN(CC)CCCNc1[nH]cc(C)c2nc3ccc4cc(OC)ccc4c3c1-2
P388 [1]
  IC50: 1 µg/mL (≈ 2.56 µM)
P388 [2]
  T/C x100: 189
L1210 [3]
  T/C x100: 112

## Cc1cnc(NCCCN(C)C)c2c3c4ccccc4ccc3n(C)c12
L1210 [4]
  Cytotoxicity: 475 U
P388 [1]
  IC50: 0.05 µg/mL (≈ 0.144 µM)
P388 [2]
  T/C x100: 164
[5]
  Cytotoxicity: 550 U
L1210 [6]
  Cytotoxicity: 425 U
[7]
  Cytotoxicity: 450 U

## CCN(CC)CCCNc1ncc(C)c2c1c1ccc3ccccc3c1n2C
L1210 [8]
  Cytotoxicity: 450 U
L1210 [9]
  Cytotoxicity: 300 U
P388 [1]
  IC50: 0.375 µg/mL (≈ 1 µM)
[10]
  Cytotoxicity: 500 U
[11]
  Cytotoxicity: 200 U
P388 [12]
  T/C x100: 108

## COc1ccc2c(ccc3c2c2c(NCCCN(C)C)ncc(C)c2n3C)c1
L1210 [13]
  Cytotoxicity: 550 U
P388 [1]
  IC50: 0.5 µg/mL (≈ 1.33 µM)
P388 [2]
  T/C x100: 150
[5]
  Cytotoxicity: 200 U
L1210 [6]
  Cytotoxicity: 425 U
[14]
  Cytotoxicity: 325 U

## CCN(CC)CCCNc1nccc2c(C)c3[nH]c4ccncc4c3cc12 [PAZELLIPTINE]
[15]
  Change in weight: -0.5 g
[16]
  T/C: 10%
Mus musculus [17]
  T/C: 10%
Mus musculus [18]
  Change in weight: -1.5 g
Mus musculus [19]
  T/C: 45%
Mus musculus [20]
  Change in weight: -1.5 g

## CCN(CC)CCCNc1ncc(C)c2c1c1ccc3c(O)cccc3c1n2C
L1210 [8]
  Cytotoxicity: 500 U
[21]
  Cytotoxicity: 430 U
P388 [22]
  T/C x100: 160
P388 [1]
  IC50: 0.05 µg/mL (≈ 0.128 µM)
[10]
  Cytotoxicity: 730 U
L1210 [23]
  Cytotoxicity: 450 U

## CCN(CC)CCCNc1ncc(C)c2[nH]c3ccc4ccccc4c3c12
P388 [1]
  IC50: 0.18 µg/mL (≈ 0.499 µM)
P388 [2]
  T/C x100: 149
L1210 [24]
  Cytotoxicity: 420 U
[14]
  Cytotoxicity: 525 U
